Shown are actives, neighbours in structure and some others; about 2.3% of the full set was active somewhere.
DNMT1 inh: inhibitors of human DNMT1 | P26358 | DNMT1 molecular beacon, Hinp1I cleavage, fluorescence | inhibition (reported as % activation of signal), % at 10 µM | 360,000 tested, 0.83% active | AID 588458; in the data active means inhibition above about 50%
LMPTP block: blocks human LMPTP phosphatase. P24666. recombinant LMPTP-A, OMFP fluorogenic substrate, fluorescence intensity. inhibition, % at 20 µM. 360,000 tested, 0.22% active. AID 651560;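 active means compounds that cut the enzyme signal by at least half of the control window in the single-dose screen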
Target sequence (P24666 whole entry, looked up): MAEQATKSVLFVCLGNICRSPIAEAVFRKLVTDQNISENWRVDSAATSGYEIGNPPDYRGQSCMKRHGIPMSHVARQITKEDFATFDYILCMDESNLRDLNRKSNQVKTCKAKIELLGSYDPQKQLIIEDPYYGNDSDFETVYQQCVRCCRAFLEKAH
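Test system: LMPTP-A phosphatase enzyme; input: 0.625 nM LMPTP-A final; reagent: OMFP substrate, 400 µM final; compound dosing: 20 µM single dose, 3% DMSO; incubation: 50 min dark incubation at room temperature; measured by: endpoint fluorescence intensity from OMFP dephosphorylation; measure: % inhibition relative to no-enzyme and uninhibited control wells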
NadD inh: NadD (S. aureus) enzyme inhibition; 360,000 tested, 0.78% active; inhibition, % at 20 µM; AID 602399; purified NadD enzyme, colorimetric absorbance read-out; in the data active means inhibition above about 26%
STEP block: STEP (human) phosphatase inhibition; P54829; recombinant STEP, OMFP fluorogenic substrate, fluorescence; inhibition, % at 20 µM; 360,000 tested, 0.25% active; AID 588621;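 active means inhibition at 20 µM, scaled per plate between control wells, above about 37%, limit read from the data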
Target sequence (P54829 whole entry, looked up): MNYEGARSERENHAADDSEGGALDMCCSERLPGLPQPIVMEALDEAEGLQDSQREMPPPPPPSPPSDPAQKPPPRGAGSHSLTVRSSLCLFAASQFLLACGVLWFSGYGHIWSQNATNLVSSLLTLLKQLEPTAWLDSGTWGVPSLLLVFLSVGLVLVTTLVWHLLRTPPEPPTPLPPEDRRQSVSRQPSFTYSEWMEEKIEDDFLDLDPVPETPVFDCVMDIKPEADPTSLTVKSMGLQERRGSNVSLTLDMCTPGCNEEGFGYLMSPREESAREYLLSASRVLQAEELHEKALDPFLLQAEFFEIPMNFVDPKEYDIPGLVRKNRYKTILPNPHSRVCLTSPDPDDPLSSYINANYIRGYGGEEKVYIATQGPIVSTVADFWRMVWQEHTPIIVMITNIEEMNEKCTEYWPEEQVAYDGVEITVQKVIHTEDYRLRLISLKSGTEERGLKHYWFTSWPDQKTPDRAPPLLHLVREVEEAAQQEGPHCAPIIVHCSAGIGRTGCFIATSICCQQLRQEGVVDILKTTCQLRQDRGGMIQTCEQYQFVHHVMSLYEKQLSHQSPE
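Material: STEP (striatal-enriched tyrosine phosphatase) enzyme, cell-free; Compound dosing: 20 µM single dose in 1% DMSO; Technique: fluorescence read at 480 nm ex / 540 nm em; Times: reaction 20 min, ambient temperature; Medium: 50 mM Bis-Tris pH 6.0 with 2.5 mM DTT and 0.005% Tween 20; Also added: OMFP at 25 µM.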
SUMO1-SIM PPI: alters human SUMO1 binding to SIM partners; inhibition, % at 20 µM; P63165; SUMO1 binding to a labelled peptide, TR-FRET, 1 h; 360,000 tested, 0.33% active; AID 602429; in the data active means inhibition above about 37%
Scp1 inh: Scp-1 (human) phosphatase inhibition | inhibition, % at 20 µM | Recombinant Scp1, phosphopeptide, malachite green phosphate absorbance | 340,000 tested, 0.88% active | AID 493091;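 active means inhibition above about 50% at 20 µM, limit read from the data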
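Incubation: 45 min enzyme reaction at room temperature / System: truncated SCP-1 phosphatase (76-261aa) / Reagent: Phospho 17-mer peptide substrate / Buffer or medium: Acidic Tris acetate buffer with magnesium and detergent / Signal: absorbance at 630 nm / Doses: one concentration, 20 µM, with 1.0% DMSO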
Scp1 confirm: confirmation of human Scp-1 phosphatase inhibitors; 2,500 tested, 61% active; shares compounds with Scp1 inh; inhibition, % at 20 µM; AID 540281; recombinant SCP-1 catalytic domain, phosphate release, malachite green absorbance
Scp-1 MG ctr: interferes with malachite green readout, flagging false Scp-1 hits; Colorimetric interference counterscreen, malachite green absorbance 630 nm; shares compounds with Scp1 inh; 2,500 tested, under 10 active; AID 540313; apparent inhibition (interference), % at 20 µM;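 further: compounds added after enzyme reaction finished so only phosphate colour detection is probed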
Scp-1 Tm shift: validation of human Scp-1 inhibitors by thermal shift binding | 1,500 tested, 25% active | thermal shift relative to vanadate control, % at 40 µM | Recombinant SCP1, Sypro Orange thermal shift Tm | shares compounds with Scp1 inh;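 active means substances whose mean melting-temperature shift, as a percentage of the reference inhibitor's shift, reaches about 5.3%, limit read from the data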
DNMT1 confirm: confirmation of human DNMT1 inhibitors | DNMT1 molecular beacon HinP1I cleavage, fluorescence | shares compounds with DNMT1 inh | 2,300 tested, 8% active | inhibition, % at 10 µM | AID 602385;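 active means average inhibition of at least 30% in the single-concentration confirmation test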
DNMT1 interf: beacon fluorescence artifact counter-screen | DNMT1 molecular beacon spectral interference counterscreen, fluorescence 485/520 | AID 602387 | activation (fluorescence interference), % at 10 µM | shares compounds with DNMT1 inh | 2,300 tested, 1% active;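 active means activation of at least 30% at 10 µM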;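 further: DNMT1 catalytic domain with a HinP1I cleavage step and a FAM/dabcyl DNA beacon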
Of the large screens only hits and unclear results are named; the others gave an inactive call (follow-up assays come after a bar, where shown).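 How the source made its calls, unless noted: active means inhibition of at least 30% at 20 µM; inactive means the rest.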

COc1ccccc1N1C(=N)S/C(=C\c2ccc(-c3ccccc3C(=O)O)o2)C1=O	DNMT1 inh 73, Scp1 inh 62 | Scp1 confirm 49 | Scp-1 MG ctr inactive | Scp-1 Tm shift 8.3 | DNMT1 confirm inactive | DNMT1 interf inactive
CC(C)Cc1ccc(S(=O)(=O)N2CCN(c3ccccn3)CC2)cc1	none
CCOC(=O)c1nn(-c2ccc(OC)cc2)c(=O)c2c(N)scc12	none
CN1C[C@@H]2[C@@H]3C(=O)N(C)C(=O)[C@@H]3[C@](C)(C1=O)N2C(=O)c1ccc(F)cc1	none
CCn1cc(C(=O)OCC(=O)Nc2c(C)cccc2C)c(=O)c2ccc(C)nc21	none
CCOC(=O)Cn1c(=NC(=O)c2nc3ccccc3s2)sc2cc(S(N)(=O)=O)ccc21	none
COc1ccc([N+](=O)[O-])cc1NC(=O)CS(=O)(=O)c1ccc(C)cc1	none
OC(c1ccccc1)(c1ccccc1)C1CCN(CCCOc2ccc3c(c2)CCCC3)CC1	none (no result: DNMT1 inh, STEP block, Scp1 inh)
S=c1[nH]c2ccc3ccccc3c2[nH]1	none
COc1ccccc1/C=c1\sc2nc(-c3ccco3)nn2c1=O	DNMT1 inh 106, Scp1 inh 69 | Scp1 confirm 72 | Scp-1 MG ctr inactive | Scp-1 Tm shift 7.8 | DNMT1 confirm inactive | DNMT1 interf inactive
O=C(C[C@H]1CC[C@@H]2[C@H](COC[C@@H](O)CN2Cc2cccc(F)c2)O1)NCC1CCCCC1	none (no result: DNMT1 inh, NadD inh, STEP block, Scp1 inh)
O=C(C[C@H]1C/C=C\C[C@@H](Cc2ccc(F)cc2)C(=O)OC[C@H]2CCCN2C1=O)NCCO	none
CC(C)[C@H](NC(=O)Cc1ccccc1)C(=O)OCc1cc(=O)n2c(n1)sc1ccccc12	DNMT1 inh 88, Scp1 inh 76 | Scp1 confirm 59 | Scp-1 MG ctr inactive | Scp-1 Tm shift inactive | DNMT1 confirm inactive | DNMT1 interf inactive
Cc1ccccc1NC(=O)N1CCNC(=O)C1CC(=O)Nc1cc(Cl)ccc1Cl (centres undefined)	none
COc1ccc(-c2nc(CS(=O)CC(=O)NC3CCCCC3C)c(C)o2)cc1 (centres undefined)	none
Cc1occc1C(=O)NCc1cccc(CNC(=O)c2ccoc2C)c1	DNMT1 inh 51, Scp1 inh 51 | Scp1 confirm 73 | Scp-1 MG ctr inactive | Scp-1 Tm shift inactive | DNMT1 confirm inactive | DNMT1 interf inactive
O=C(/C=C/c1ccco1)N(c1ccccn1)c1ccccn1	DNMT1 inh 97, Scp1 inh 65 | Scp1 confirm 69 | Scp-1 MG ctr inactive | Scp-1 Tm shift 6.3 | DNMT1 confirm inactive | DNMT1 interf inactive
Cc1c(N=C2N=C(NC(=O)Nc3ccc(Cl)cc3)c3ccccc32)c(=O)n(-c2ccccc2)n1C	none
COc1cccc(-c2cc(=O)c3cc(NC(=O)c4ccc(Cl)cc4)ccc3[nH]2)c1	DNMT1 inh 65.5 | DNMT1 confirm inactive | DNMT1 interf inactive
Cc1[nH]c2ccccc2c1C(=O)COC(=O)C1CC(=O)N(Cc2ccco2)C1 (centres undefined)	none
Cc1ccccc1NC(=O)CN1C(=O)S/C(=C\c2cccn2-c2cccc(C(=O)O)c2)C1=O	DNMT1 inh 66.3, Scp1 inh 84.2 | Scp1 confirm 74.2 | Scp-1 MG ctr inactive | Scp-1 Tm shift 17.3 | DNMT1 confirm inactive | DNMT1 interf inactive
O=C(COC(=O)c1cccc(Br)c1)NCc1ccco1	DNMT1 inh 87, Scp1 inh 56 | Scp1 confirm 53 | Scp-1 MG ctr inactive | Scp-1 Tm shift inactive | DNMT1 confirm inactive | DNMT1 interf inactive
Cc1sc2ncnc(SCC(=O)NC(=O)NCc3ccco3)c2c1C	DNMT1 inh 69, Scp1 inh 57 | Scp1 confirm 49 | Scp-1 MG ctr inactive | Scp-1 Tm shift inactive | DNMT1 confirm inactive | DNMT1 interf inactive
CCOC(=O)C1=C(C)NC(C)=C(C(=O)OCC)C1C(=O)OCC(=O)N(C)C1CCS(=O)(=O)C1 (centres undefined)	none
Cc1ccn(CC(=O)N2CCCC(N3CCN(c4ccccc4F)CC3)C2)n1 (centres undefined)	none
CN1C(=O)C(=O)/C(=C(/O)c2ccccc2)C1c1ccc(Br)cc1 (centres undefined)	none
CN(CCc1ccccc1)C1CCCN(S(=O)(=O)CC(F)(F)F)C1 (centres undefined)	none
COc1ccc(C(CC(=O)N2CCCCC2)c2c(OC)cc(OC)c3c(-c4ccccc4)cc(=O)oc23)cc1 (centres undefined)	DNMT1 inh 102, Scp1 inh 79 | Scp1 confirm 65 | Scp-1 MG ctr inactive | Scp-1 Tm shift inactive | DNMT1 confirm inactive | DNMT1 interf inactive
O=C(COC(=O)C12CC3CC(CC(C3)C1)C2)Nc1ccc([N+](=O)[O-])cc1Cl	DNMT1 inh 71.6 | DNMT1 confirm inactive | DNMT1 interf inactive
O=C(N=Nc1c(O)[nH]c2ccc([N+](=O)[O-])cc12)c1cc(-c2ccccc2Cl)nc2ccccc12	DNMT1 inh 95, LMPTP block 80, STEP block 85, Scp1 inh 95 | Scp1 confirm 77 | Scp-1 MG ctr inactive | Scp-1 Tm shift 8.8 | DNMT1 confirm inactive | DNMT1 interf inactive
O=C(COC(=O)/C=C/c1ccco1)Nc1ncc(C(F)(F)F)cc1Cl	DNMT1 inh 71, Scp1 inh 76 | Scp1 confirm 56 | Scp-1 MG ctr inactive | Scp-1 Tm shift 6.1 | DNMT1 confirm inactive | DNMT1 interf inactive
O=C(OCc1cc(=O)n2c(n1)sc1ccccc12)c1ccc2c(=O)n3c(nc2c1)CCC3	DNMT1 inh 102, Scp1 inh 72 | Scp1 confirm 53 | Scp-1 MG ctr inactive | Scp-1 Tm shift inactive | DNMT1 confirm inactive | DNMT1 interf inactive
